A selection: hits, their analogues and other compounds. The true share with any hit is near 4.2%.
Fh CTSL1 inh – blocks F. hepatica cathepsin L1 in PFM18AAP counter-screen; recombinant F. hepatica cathepsin L1, Z-Leu-Arg-MCA fluorescence; inhibition, % at 5.96 µM; 300,000 compounds, 0.49% hits;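 active = inhibition above the mean of all tested compounds plus 3 SD, set per screening campaign, cut at about 17% in these data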;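 note: 0% = plate median of test compound wells and 100% = 1 µM Z-Phe-Ala-diazomethylketone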
FXN GAA850 act – activators of GAA850 frataxin (FXN) promoter. HEK293 lucGAA850 FXN promoter luciferase reporter, 24 h; percent of 10 µM SAHA response. 360,000 compounds, 0.56% hits. activation, % at 6 µM;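 active = activation above the average of all compounds screened plus 3 SD, cutoff fixed separately per campaign, cut at about 7.5% in these data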;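 note: 0% = DMSO wells and 100% = 10 µM SAHA wells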
HDAC3 inh – inhibitors of human histone deacetylase 3; inhibition, % at 8.3 µM; recombinant HDAC3, fluorogenic peptide/trypsin coupled, fluorescence; O15379; AID 2718; 320,000 compounds, 0.15% hits; in the data active = inhibition above about 26%, passing the limit was not always enough
Target sequence (O15379 whole entry, looked up): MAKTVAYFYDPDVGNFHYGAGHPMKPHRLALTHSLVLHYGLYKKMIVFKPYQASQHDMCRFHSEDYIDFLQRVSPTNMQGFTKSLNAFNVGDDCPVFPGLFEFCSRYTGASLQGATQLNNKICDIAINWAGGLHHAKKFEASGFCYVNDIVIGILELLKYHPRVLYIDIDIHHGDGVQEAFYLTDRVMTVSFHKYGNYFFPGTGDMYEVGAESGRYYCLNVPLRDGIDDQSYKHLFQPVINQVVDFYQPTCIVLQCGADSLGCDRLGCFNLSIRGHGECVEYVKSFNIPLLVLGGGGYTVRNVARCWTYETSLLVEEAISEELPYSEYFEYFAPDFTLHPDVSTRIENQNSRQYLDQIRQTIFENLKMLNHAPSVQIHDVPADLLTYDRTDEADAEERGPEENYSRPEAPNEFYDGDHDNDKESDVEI
M18AAP inhibitor – blocks P. falciparum M18 aspartyl aminopeptidase; recombinant PfM18AAP, H-Glu-NHMec fluorogenic cleavage; inhibition, % at 7.35 µM; 290,000 compounds, 1.2% hits;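 active = inhibition above the campaign mean inhibition over all tested compounds plus 3 SD, cut at about 28% in these data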;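 note: 0% = plate median of test compound wells and 100% = 2 mM ZnCl2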
SENP1 FRET inh – blocks the human SENP1 SUMO protease catalytic domain. AID 624204. 360,000 compounds, 0.21% hits. Q9P0U3. inhibition, % at 10 µM. recombinant SENP1 catalytic domain, CyPet-SUMO1-YPet FRET cleavage;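 active = inhibition at least 30% at 10 µM, raw YFP signal under a set limit, fluorescence ratio 0.5 to 1.5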;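 note: 0% = enzyme with DMSO and 100% = no enzyme wells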
Target sequence (Q9P0U3 419-644 limits assumed): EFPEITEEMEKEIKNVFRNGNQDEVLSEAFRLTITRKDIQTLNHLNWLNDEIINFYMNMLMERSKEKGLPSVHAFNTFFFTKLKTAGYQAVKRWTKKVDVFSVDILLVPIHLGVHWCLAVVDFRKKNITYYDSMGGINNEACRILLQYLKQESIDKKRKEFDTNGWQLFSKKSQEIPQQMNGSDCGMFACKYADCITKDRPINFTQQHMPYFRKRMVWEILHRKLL
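Material – human SENP1 catalytic domain · Input – SENP1 enzyme, 20 pM final · Compound dosing – single concentration of 10 µM compound, 0.5% DMSO final · Timing – enzyme reaction for 50 min at room temperature, dark · Measured by – FRET fluorescence in CFP and YFP emission channels · Control set – no-enzyme wells low, DMSO-plus-enzyme wells high control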
AHR act – activates the human aryl hydrocarbon receptor; P35869; AHR-responsive luciferase reporter cells, luminescence; activation, % at 5 µM; 320,000 compounds, 2.5% hits; AID 2796; in the data active = activation above about 47%;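 note: 0% = vehicle wells and 100% = reference agonist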
Active calls of the source: *.

Results for Nc1cccc(Oc2cnccn2)c1 ?
Fh CTSL1 inh: -4.3; FXN GAA850 act: 2.4; HDAC3 inh: -7.4; M18AAP inhibitor: -1.4; SENP1 FRET inh: 4.3; AHR act: 1.2

How did NC(=O)c1nsc(C(=O)N(c2cccc(F)c2)C(C(=O)NCC2CCCO2)c2c[nH]c3ccccc23)c1N (centres undefined) do in these assays?
Fh CTSL1 inh: 0.3; FXN GAA850 act: -0.3; HDAC3 inh: 12.7; M18AAP inhibitor: 3.0; SENP1 FRET inh: -13.5; AHR act: 64.6*

What do the screens show for `O=[N+]([O-])c1ccc(O)c(/C=N/n2cnc3ccccc32)c1`?
Fh CTSL1 inh: 7.8; FXN GAA850 act: -2.9; HDAC3 inh: -2.2; M18AAP inhibitor: 1.2; SENP1 FRET inh: -68.9; AHR act: 56.1*

How did N#Cc1ccc(OCC(=O)Nc2nc(-c3cccnc3)cs2)cc1 do in these assays?
FXN GAA850 act: 0.9; HDAC3 inh: 1.8; SENP1 FRET inh: -5.7; AHR act: 48.6*

What do the screens show for `CCCCc1ncc(CN2CCC(n3nccc3NC(=O)c3ccccc3Cl)CC2)[nH]1`?
Fh CTSL1 inh: 0.5; FXN GAA850 act: 2.3; HDAC3 inh: 1.5; M18AAP inhibitor: -9.4; SENP1 FRET inh: 0.4; AHR act: 0.7

What do the screens show for `CC1(C)Cc2c(sc3ncn(N)c(=N)c23)CO1`?
Fh CTSL1 inh: -2.1; FXN GAA850 act: 2.5; HDAC3 inh: 1.7; M18AAP inhibitor: 2.5; SENP1 FRET inh: -2.3; AHR act: 8.1

Results for C/C(=N/Nc1nc(C)c(C)s1)c1cccc([N+](=O)[O-])c1 ?
Fh CTSL1 inh: 89.6*; FXN GAA850 act: 2.8; HDAC3 inh: -1.2; M18AAP inhibitor: -5.7; SENP1 FRET inh: 1.1; AHR act: 20.3

How did N#C/C(=C(\O)Cc1ccccc1)c1nc2ccccc2[nH]1 do in these assays?
Fh CTSL1 inh: 0.4; FXN GAA850 act: -0.9; HDAC3 inh: 0.7; M18AAP inhibitor: 1.8; SENP1 FRET inh: 1.9; AHR act: 50.3*

How did COc1cc(OC)c(C2CC(=O)N3CN(C)CSC3=C2C#N)cc1OC (centres undefined) do in these assays?
Fh CTSL1 inh: 1.4; FXN GAA850 act: 0.3; HDAC3 inh: 30.5*; M18AAP inhibitor: 19.2; SENP1 FRET inh: -29.7; AHR act: 0.0

What do the screens show for `CC(C)CNC(=S)NNC(=O)CC(C)O` (centres undefined)?
Fh CTSL1 inh: -4.9; FXN GAA850 act: 0.6; HDAC3 inh: 0.0; M18AAP inhibitor: 35.0*; SENP1 FRET inh: 1.7; AHR act: 1.2

How did Cc1cc(C)c2nc(NC(=O)C3CC(=O)N(Cc4ccco4)C3)sc2c1 (centres undefined) do in these assays?
Fh CTSL1 inh: -3.8; FXN GAA850 act: 1.8; HDAC3 inh: 1.4; M18AAP inhibitor: -11.8; SENP1 FRET inh: 0.0; AHR act: 25.6

How did Nc1nc(NCCCN2CCOCC2)nc(Nc2ccc(Cl)cc2)c1[N+](=O)[O-] do in these assays?
Fh CTSL1 inh: -2.3; FXN GAA850 act: 0.1; HDAC3 inh: 8.0; M18AAP inhibitor: -5.0; SENP1 FRET inh: 6.9; AHR act: 74.1*

What do the screens show for `CCc1c(C)sc(NC(=O)c2ccoc2C)c1C(N)=O`?
Fh CTSL1 inh: 2.9; FXN GAA850 act: 2.1; HDAC3 inh: 10.3; M18AAP inhibitor: 40.4*; SENP1 FRET inh: -5.2; AHR act: 32.2

Results for COCCCN(C(=O)CC1OC(=O)c2ccccc21)c1c(N)n(Cc2ccccc2)c(=O)[nH]c1=O (centres undefined) ?
Fh CTSL1 inh: -0.8; FXN GAA850 act: 0.4; HDAC3 inh: 2.2; M18AAP inhibitor: -0.1; SENP1 FRET inh: -8.5; AHR act: 0.9

How did O=C(CCC1CCCN(C(=O)c2cc3ccccc3o2)C1)NCc1ccc(F)c(F)c1 (centres undefined) do in these assays?
Fh CTSL1 inh: -1.0; FXN GAA850 act: 1.9; HDAC3 inh: -0.5; M18AAP inhibitor: -13.7; SENP1 FRET inh: 3.1; AHR act: 12.5

What do the screens show for `COc1ccc(-c2nn(-c3ccccc3)cc2CO)cc1OC`?
Fh CTSL1 inh: -1.4; FXN GAA850 act: -0.8; HDAC3 inh: -27.5; M18AAP inhibitor: 5.0; SENP1 FRET inh: 0.8; AHR act: 51.2*

Results for CC1=NN(C(N)=S)C(=O)C1N=Nc1c(C)cc(C)cc1C (centres undefined) ?
Fh CTSL1 inh: 7.0; FXN GAA850 act: 0.9; HDAC3 inh: -7.9; M18AAP inhibitor: 4.0; SENP1 FRET inh: 4.1; AHR act: 3.3

How did CS(=O)(=O)c1ccc2nc(NC(=O)c3ccc(Cn4cc(Br)cn4)o3)sc2c1 do in these assays?
Fh CTSL1 inh: 3.2; FXN GAA850 act: -0.7; M18AAP inhibitor: -0.7; SENP1 FRET inh: -26.4; AHR act: 39.5

What do the screens show for `COc1ccc(OC)c(Nc2nc(-c3cccs3)cs2)c1`?
Fh CTSL1 inh: -2.1; FXN GAA850 act: 0.9; HDAC3 inh: 0.5; M18AAP inhibitor: 11.8; SENP1 FRET inh: 0.7; AHR act: 47.7*

Results for CCOC(=O)C1=C(C)C(c2ccc(OC)cc2)NC(=S)N1 (centres undefined) ?
Fh CTSL1 inh: 17.1*; FXN GAA850 act: -0.8; HDAC3 inh: 9.0; M18AAP inhibitor: 2.1; SENP1 FRET inh: 2.5; AHR act: -0.2

What do the screens show for `CCn1nccc1C(=O)Nc1nccs1`?
Fh CTSL1 inh: 1.9; FXN GAA850 act: 0.8; HDAC3 inh: -1.3; M18AAP inhibitor: -5.9; SENP1 FRET inh: -6.3; AHR act: 8.7

Results for CCOc1ccccc1N=NC1C(=O)N(C(N)=S)N=C1C (centres undefined) ?
Fh CTSL1 inh: 4.0; FXN GAA850 act: -1.9; HDAC3 inh: 3.9; M18AAP inhibitor: 8.8; SENP1 FRET inh: 92.2; AHR act: 65.3*

What do the screens show for `COc1ccc(CCNC2=CC(=O)CCC2)cc1OC`?
SENP1 FRET inh: -2.7

Results for O=C(Nc1ccccc1C(=O)N/N=C/c1ccccc1)c1ccco1 ?
Fh CTSL1 inh: 1.1; FXN GAA850 act: 5.1; HDAC3 inh: -4.0; M18AAP inhibitor: 12.4; SENP1 FRET inh: 0.7; AHR act: 47.5*

How did COc1ccc(C)cc1NC(=O)C(OC(=O)Cn1cnc2c1c(=O)n(C)c(=O)n2C)c1ccccc1 (centres undefined) do in these assays?
Fh CTSL1 inh: 5.9; FXN GAA850 act: 1.7; SENP1 FRET inh: 3.0; AHR act: 52.6*

How did CC1(C)OC(c2ccccc2)=C/C(=C/C=C2C(=O)c3ccccc3C2=O)O1 do in these assays?
Fh CTSL1 inh: 1.3; FXN GAA850 act: -0.5; HDAC3 inh: 3.6; M18AAP inhibitor: -0.1; SENP1 FRET inh: 94.5*; AHR act: 5.1

How did COc1ccc(-n2nc3c(c2NC(=O)C(C)Cl)CSC3)cc1 (centres undefined) do in these assays?
Fh CTSL1 inh: 2.5; FXN GAA850 act: 1.0; HDAC3 inh: -0.6; M18AAP inhibitor: 8.2; SENP1 FRET inh: -1.4; AHR act: 4.0

What do the screens show for `COc1ccc(NC(=O)c2cc(Br)ccc2Cl)c(OC)c1`?
Fh CTSL1 inh: 0.5; FXN GAA850 act: 2.4; HDAC3 inh: 3.2; M18AAP inhibitor: 5.5; SENP1 FRET inh: -0.5; AHR act: 107.0*

What do the screens show for `Cc1nc(NCc2ccccc2)sc1C(=O)Nc1ccccc1`?
Fh CTSL1 inh: 1.9; FXN GAA850 act: 2.7; HDAC3 inh: 1.7; M18AAP inhibitor: 4.4; SENP1 FRET inh: 0.4; AHR act: 12.1

From PubChem
